Hits are enriched below; roughly 1.7% of the tested compounds scored in any of these assays.
HNF4A DNA FP: change in binding of human HNF4 alpha to DNA; activity change, % at 10 µM; HNF4a-FITC DNA binding, fluorescence polarization, 1 h; 360,000 tested, 0.3% active; AID 1224865; P41235; in the data active = activity change above about 30%, passing the limit was not always enough
IDE cell activ: IDE (human) activation, cell-based | HEK cells, FAbeta-B cleavage, fluorescence polarization; 0% vehicle, 100% cell-free pure enzyme wells | 340,000 tested, 0.073% active | activation, % at 5.96 µM | P14735;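 active = activation above the mean of all tested compounds plus 3 SD, set per screening campaign, cut at about 17% in these data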
IDE cell inh: inhibitors of human insulin-degrading enzyme in cells; P14735; HEK cells, FAbetaB cleavage, fluorescence polarization; inhibition, % at 5.59 µM; 320,000 tested, 0.41% active;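 active = percent inhibition above the average of all tested compounds plus 3 SD, set per screening campaign, cut at about 16% in these data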;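 also: IDE supplied by intact live HEK cells; FP after avidin binding of uncleaved biotin substrate so inhibition keeps polarization high; 0% = DMSO wells and 100% = 60 µM reference IDE inhibitor Ii1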
TPT1 inh: blocks Candida albicans tRNA 2'-phosphotransferase | recombinant caTPT1, FP RNA substrate dephosphorylation | inhibition, % at 5 µM | 300,000 tested, 0.81% active;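 active = inhibition above the mean of all tested compounds plus 3 SD, set per screening campaign, cut at about 24% in these data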;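 also: plate controls were DMSO alone for no effect and ferristatin control at 100 nM for full effect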
Rpn11 inh: inhibitors of human proteasome Rpn11 | O00487 | human 26S proteasome, Ub4-pepOG fluorescence polarization; 20S core pre-blocked with epoxomicin | inhibition, % at 20 µM | 360,000 tested, 0.59% active | AID 588493;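 active = inhibition at 20 µM, scaled to each plate's controls, above about 33%, limit read from the data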
Target sequence (O00487 whole entry, looked up): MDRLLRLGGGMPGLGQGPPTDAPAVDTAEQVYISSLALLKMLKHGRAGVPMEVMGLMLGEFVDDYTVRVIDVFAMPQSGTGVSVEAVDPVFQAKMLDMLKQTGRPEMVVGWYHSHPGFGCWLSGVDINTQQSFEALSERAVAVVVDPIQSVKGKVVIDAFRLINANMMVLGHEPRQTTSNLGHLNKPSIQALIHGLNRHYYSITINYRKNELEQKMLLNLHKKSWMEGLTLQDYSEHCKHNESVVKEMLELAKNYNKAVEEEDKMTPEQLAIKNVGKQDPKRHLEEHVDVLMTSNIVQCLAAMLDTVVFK
CSN deneddyl inh: CSN deneddylation inhibition; Purified CSN, SCF-Nedd8-OG deneddylation, fluorescence polarization; Q92905; inhibition, % at 12.5 µM; 360,000 tested, 0.38% active;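 active = pattern-corrected inhibition above about 35%, with an unprinted fluorescence ratio check between 0.5 and 1.5, limit read from the data, passing the limit was not always enough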;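 also: 0% = enzyme with substrate and 100% = substrate without enzyme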
Target sequence (Q92905 whole entry, looked up, one chain of several): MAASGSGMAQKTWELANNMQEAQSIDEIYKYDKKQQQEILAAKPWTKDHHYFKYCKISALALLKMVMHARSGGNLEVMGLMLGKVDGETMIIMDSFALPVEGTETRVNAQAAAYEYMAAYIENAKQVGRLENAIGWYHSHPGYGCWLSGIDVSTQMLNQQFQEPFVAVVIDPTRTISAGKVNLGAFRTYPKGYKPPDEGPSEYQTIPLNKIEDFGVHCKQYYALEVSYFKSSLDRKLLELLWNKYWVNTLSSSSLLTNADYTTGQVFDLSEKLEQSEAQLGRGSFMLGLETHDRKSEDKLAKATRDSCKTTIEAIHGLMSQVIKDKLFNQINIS
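Assay system: purified human Csn5 enzyme expressed in HEK293T cells; measure: % inhibition; also added: SCFSkp2-Nedd8OG substrate at 10 nM final; technique: fluorescence polarization; times: reaction 90 min, room temperature; medium: Tris buffer pH 7.5, NaCl, DTT, Tween-20, trehalose, ovalbumin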
CSN deneddyl val: Csn5 (human) deneddylation inhibition, single-concentration validation; shares compounds with CSN deneddyl inh; Csn5 deneddylation of SCF-Nedd8OG, fluorescence polarization, 90 min; inhibition, % at 16.6 µM; 540 tested, 62% active; AID 720654; in the data active = inhibition above about 50%;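 also: 0% = DMSO with enzyme and 100% = no enzyme wells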
MMP-2 counter: blocks human MMP-2 in a CSN deneddylation counter-screen | inhibition, % at 16.6 µM | 540 tested, 33% active | recombinant MMP-2, FRET substrate fluorescence, 60 min | shares compounds with CSN deneddyl inh | AID 720655;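 active = corrected plate-normalized z-score of 5 or more, or -5 or less, or inhibition of 15% or more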;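 also: plate controls were DMSO wells with enzyme for no effect and buffer wells lacking MMP-2 for full effect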
Thrombin counter: thrombin (bovine) inhibition, counter-screen for CSN hits; bovine thrombin cleavage of Ub4-pepOG, fluorescence polarization; 540 tested, 49% active; AID 720656; shares compounds with CSN deneddyl inh; inhibition, % at 16.6 µM;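 active = inhibition at or above a set limit, with a fluorescence interference ratio between 0.5 and a set maximum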
* = called active by the depositor; · = no result given; + = active, no number; ! = a repeat was not active.

SMILES	HNF4A DNA FP	IDE cell activ	IDE cell inh	TPT1 inh	Rpn11 inh	CSN deneddyl inh	CSN deneddyl val	MMP-2 counter	Thrombin counter
O=C(Nc1ccc2c(c1)OCCO2)c1oc2ccccc2c1NC(=O)C1CC1	-5.9	6.0	4.9	3.2	2.7	-13.9	·	·	·
Oc1ccc(/C=N/NC(=S)NCCN2CCOCC2)c(O)c1	0.8	3.5	-4.3	-1.6	-5.8	11.3	·	·	·
O=C(O)c1cc(-c2ccc(/C=C3\NC(=O)N(c4ccc(Cl)cc4)C3=O)o2)ccc1Cl	-34.9	-0.9	1.8	2.7	15.5	39.7*	26.2	17.9*	10.0
C#CCOCCOCCOCCNc1nc(N2CCN(C(=O)CCCCCCCCCCNC(=O)[C@H](CCCCN)n3cc(CCCC(=O)O)nn3)CC2)nc(N2CCN(C(=O)CCCCCCCCCCNC(=O)[C@@H]([C@H](C)O)n3cc(C)nn3)CC2)n1	4.1	-1.0	-1.5	-2.1	-3.0	-2.7	·	·	·
COc1ccc(-n2c(-c3ccc(Cl)cc3)c[nH]c2=S)cc1	-2.4	-13.0	9.9	-0.8	-17.6	4.6	·	·	·
N#C/C(=C/c1ccc(Sc2nc3ccccc3[nH]2)o1)c1cccc(Br)c1	6.2	4.3	-6.3	1.2	2.5	-1.9	·	·	·
COc1cccc(C(=O)NCC(=O)N/N=C/c2c(C)[nH]c3ccccc23)c1	1.6	-0.5	-0.2	3.3	3.4	0.4	·	·	·
Cn1ncc(Cl)c1C(=O)NCC1CCCO1 (stereo not given)	-2.6	2.4	-5.0	0.1	-5.4	-3.5	·	·	·
COc1cc(/C=N/N2C(=O)CSC2=S)cc(Br)c1O	75.8*	-94.6	·	·	·	117.8*	-52.1	24.1*	88.5*
N#Cc1c(N2CCCC(O)C2)nc(N)c2c(N)nc3c(c12)CC(=O)N3C12CC3CC(CC(C3)C1)C2 (stereo not given)	27.6	-0.2	-0.9	7.5	27.5	52.3*	93.5*	4.0	-43.1
Cc1ccc(/C=C/C(=O)OCC(=O)N(C)c2c(N)n(Cc3ccccc3)c(=O)[nH]c2=O)o1	3.2	·	·	·	4.0	3.3	·	·	·
C[n+]1cccc2c(Br)ccc([O-])c21	-1.2	7.0	1.9	-3.6	4.1	44.8*	103.1*	3.5	-10.1
O=C1N=C(N2CCOCC2)S/C1=C/c1ccc(-c2ccccc2Cl)o1	-41.5	3.5	2.5	1.6	1.0	2.8	·	·	·
CCc1ccc([C@@H]2CC=C(C(=O)O)[C@H](c3ccc(C(C)(C)C)cc3)N2S(=O)(=O)c2ccc(C)cc2)cc1	-24.5	1.2	-3.2	·	17.2	10.7	·	·	·
CCN1/C(=C/C(C)=C/c2sc3ccccc3[n+]2CC)Sc2ccccc21	197.5*	-14.5	12.3	-40.6	121.2*	77.0*	22.1	49.5*!	112.6*
CN(C)c1ccc2cc(S(=O)(=O)O)cc(O)c2c1	-17.7	-2.8	·	·	-7.0	35.2*	74.9*	4.3	1.4
Cc1ccc(S(=O)c2ccc([N+](=O)[O-])c3nonc23)cc1 (stereo not given)	9.8	·	·	·	-5.0	42.1*	83.1*	-50.2*	2.4
Cc1nc2oc3ccccc3c(=O)c2cc1C(=O)O	0.8	-3.4	-5.7	1.3	1.0	-1.8	·	·	·
COc1cccc(/C=N/NC(=O)CSc2ccccc2C)c1O	-2.0	6.4	-2.2	0.1	1.5	99.8*	111.9*	9.9	1.4
O=C1C(=O)c2c(ccc3ccccc23)-c2ccccc21	2.7	3.8	·	·	-7.2	40.1*	83.8*	14.4	-27.0
O=C1/C(=C/c2cccs2)CCC/C1=C\c1cccs1	12.1	-3.6	4.9	11.2	7.1	43.3*	92.2*	-3.8	4.8
O=S(=O)(/C=C/c1ccccc1)Nc1ccc(N2CCOCC2)cc1	1.1	-1.9	3.7	3.1	4.6	-4.2	·	·	·
Cn1nc(-c2ccccn2)nc2c(=O)n(C)c(=O)nc1-2	152.6*	6.6	0.8	-4.7	23.4	57.0*	28.1	-4.3	-26.5
Cc1cc(C)c(C(=O)CN2C(=O)C(=O)N(C3CCCC3)C2=O)cc1C	4.1	1.4	-0.7	·	3.8	7.0	·	·	·
NC1=NC(=O)/C(=C\c2ccco2)S1	-21.3	3.9	-5.8	-1.7	-11.0	35.5*	70.2*	17.3*	-6.5
SMILES	HNF4A DNA FP	IDE cell activ	IDE cell inh	TPT1 inh	Rpn11 inh	CSN deneddyl inh	CSN deneddyl val	MMP-2 counter	Thrombin counter
Cc1cc(Cl)ccc1NC(=S)NCCN1CCOCC1	2.0	3.9	-2.2	-3.7	-6.6	-12.7	·	·	·
CCCc1nc2c(=O)n(C)c(=O)nc-2n(C)n1	157.2*	-0.4	·	·	9.8	76.4*	-10.3	4.6	-27.9
O=C(Nc1ccc(Br)cc1)c1cc([N+](=O)[O-])cc([N+](=O)[O-])c1	1.3	5.0	-3.1	0.8	21.6	0.8	·	·	·
Cc1cc2c(SCC(=O)Nc3cccc(O)c3)ncnc2s1	-20.3	5.6	·	·	36.1	35.7*	84.9*	12.5	0.8
Cc1cc(C)n(C(=O)N(c2ccccc2)c2ccccc2)n1	0.3	-1.8	3.6	-3.0	7.0	0.0	·	·	·
CCCc1ccc(O)c(N=Cc2cc(Br)cc(OCC)c2O)c1	10.6	-2.6	-2.7	6.0	24.1	37.5*	88.6*	-5.0	45.9*
Cc1cc(OCC(=O)NNC(=O)CCc2ccccc2)ccc1Br	1.7	4.9	5.4	-3.1	-3.3	1.1	·	·	·
CC(=O)NN1C(=O)/C(=C/c2ccc(Br)o2)SC1=S	60.2*	3.0	4.5	11.8	33.9	51.4*	96.2*	18.8*	34.1*
COC(=O)c1ccc2c(c1)C(C)(C)C(/C=C/c1ccccc1O)=[N+]2C	37.1*	-19.0	13.3	19.0	·	43.8*	68.1*	-11.6	29.6*
CCC(C)NC(=O)/C=C1\Sc2ccccc2NC1=O (stereo not given)	-2.0	2.8	0.3	-4.5	-2.8	-2.2	·	·	·
CC1=C(C(=O)OC(C)C)C(c2ccc(Cl)cc2)n2c(s/c(=C\c3ccc(OCC(=O)O)cc3)c2=O)=N1 (stereo not given)	-18.0	-2.8	·	·	·	83.8*	-1.8	-1.1	11.8
Nc1cccc2c1C(=O)N(C(=O)/C=C/c1cccc(Br)c1)C2=O	-9.6	6.4	·	·	10.4	40.6*	68.0*	4.0	46.4*
CN1CCN(C(=O)CCN2C(=O)/C(=C/c3ccc(F)cc3)SC2=S)CC1	6.9	3.8	-3.5	4.3	8.3	3.1	·	·	·
CCNC(=O)c1ccc(NS(=O)(=O)c2ccc3[nH]c(=O)[nH]c3c2)cc1	-0.4	1.1	3.6	0.3	-0.7	0.3	·	·	·
O=C(NCCC(=O)N1CCc2ccccc21)c1ccccc1Cl	0.6	3.5	4.1	-3.1	-6.5	33.0	·	·	·
Cc1ccc(-c2nn3c(C)nnc3s2)cc1NC(=O)c1ccc(-c2ccc(Cl)cc2Cl)o1	104.3*	8.1	-3.3	8.9	+	123.9*	111.7*	1.0	4.2

Screens (PubChem)
